mABHD4 FP: inhibits mouse alpha/beta hydrolase domain 4. Q8VD66. inhibition, % at 8.92 µM. purified mABHD4, FP-Rh probe fluorescence polarization. AID 720543. actives 0.54% (n = 370,000);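 active = inhibition exceeding the mean over every tested compound plus 3 SD, cut at about 30% in these data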;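 also: 0% = plate median of compound wells and 100% = S159A mutant with DMSO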
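Assay system: Wild-type mouse ABHD4 protein | Medium: HEPES pH 7.0 buffer, 150 mM NaCl, 0.01% Pluronic F-127 | Incubation: Enzyme–compound pre-incubation 45 min, then probe 60 min, both 25 °C | Technique: Fluorescence polarization with parallel and perpendicular emission, 525/598 nm | Evaluation: % inhibition of FP-Rh probe binding versus controls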
HTRA1 inhibitor: HTRA1 (human) protease inhibition. recombinant HTRA1, FP-rhodamine activity-based probe, fluorescence polarization. inhibition, % at 5.96 µM. actives 0.5% (n = 340,000). AID 504803; in the data active = inhibition above about 36%;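 also: 0% = enzyme with DMSO and 100% = wells lacking enzyme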
SIAE primary: human SIAE inhibition, primary screen | actives 0.69% (n = 370,000) | SIAE FP-Rh probe binding, fluorescence polarization | inhibition, % at 9.66 µM | Q9HAT2;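 active = inhibition above a cutoff: mean of compounds within the control limits plus 3 SD of those, cut at about 17% in these data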;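 also: 0% = plate median of compound wells and 100% = probe without SIAE protein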
Target sequence (Q9HAT2 whole entry, looked up): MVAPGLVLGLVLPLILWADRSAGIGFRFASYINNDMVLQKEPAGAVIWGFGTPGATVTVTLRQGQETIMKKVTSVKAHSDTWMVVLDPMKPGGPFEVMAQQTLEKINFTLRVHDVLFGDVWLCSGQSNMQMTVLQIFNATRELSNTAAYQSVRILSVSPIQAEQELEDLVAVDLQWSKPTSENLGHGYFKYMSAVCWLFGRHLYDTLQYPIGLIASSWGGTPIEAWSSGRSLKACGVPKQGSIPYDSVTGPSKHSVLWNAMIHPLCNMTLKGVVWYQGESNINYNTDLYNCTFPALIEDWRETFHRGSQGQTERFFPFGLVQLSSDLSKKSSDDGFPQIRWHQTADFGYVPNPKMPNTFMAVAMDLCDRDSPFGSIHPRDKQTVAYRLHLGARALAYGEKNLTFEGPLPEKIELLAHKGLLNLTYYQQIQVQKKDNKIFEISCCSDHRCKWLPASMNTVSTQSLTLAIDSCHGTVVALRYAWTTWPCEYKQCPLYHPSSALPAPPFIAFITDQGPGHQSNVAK
rCAG RNA binder: molecules binding r(CAG) RNA repeats. r(CAG) RNA repeat, TO-PRO-1 dye displacement fluorescence. inhibition, % at 3 µM. actives 1.3% (n = 370,000). AID 651821;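 active = inhibition above the plate cutoff, the mean of all test compounds on that plate plus 3 SD, cut at about 35% in these data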;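 also: 0% = DMSO alone and 100% = 100 µM mitoxantrone as full dye displacement; higher means more dye released from RNA so lower well fluorescence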
PRMT1 inh: inhibitors of human PRMT1; actives 1.3% (n = 370,000); AID 652257; recombinant PRMT1, activity-based probe fluorescence polarization; Q99873; inhibition, % at 2.79 µM;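 active = inhibition above about 21% made by adding two undisclosed values, limit read from the data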
rCAG binder conf: r(CAG) RNA repeat binding, confirmation. shares compounds with rCAG RNA binder. TO-PRO-1 dye displacement fluorescence. inhibition, % at 3 µM. actives 70% (n = 4,300). AID 652065;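 active = inhibition above a per-plate cutoff, the mean inhibition of sample wells plus 3 SD, cut at about 35% in these data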;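 also: loss of TO-PRO-1 fluorescence as compound displaces dye from 1x1 AA loop RNA; 0% = DMSO only wells and 100% = 100 µM mitoxantrone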
dCAG dye counter: disrupts DNA CAG TO-PRO-1 complex, flagging rCAG hits; shares compounds with rCAG RNA binder; d(CAG) DNA oligo TO-PRO-1 dye displacement, fluorescence; inhibition, % at 3 µM; actives 94% (n = 4,300); AID 652068;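 active = inhibition above its plate's cutoff, the mean test-well inhibition plus 3 SD, cut at about 4.8% in these data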;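 also: 0% = DNA dye mix with DMSO and 100% = 100 µM mitoxantrone; hits displace the dye from DNA and so lower well fluorescence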
PRMT1 inh conf: PRMT1 (human) inhibition, FP confirmation; shares compounds with PRMT1 inh; recombinant His-PRMT1, activity-based probe fluorescence polarization; inhibition, % at 2.79 µM; actives 42% (n = 3,300);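 active = mean inhibition across replicates above the hit cutoff derived for the earlier primary screen, cut at about 22% in these data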
* marks the source's active call; other numbers are inactive results; . = not tested or not shown. In the library only some 3.3% were active in any assay of this set; here they are far more common.

SMILES	mABHD4 FP	HTRA1 inhibitor	SIAE primary	rCAG RNA binder	PRMT1 inh	rCAG binder conf	dCAG dye counter	PRMT1 inh conf
NC(=O)c1ccc(NCCc2ccco2)cc1	3.2	.	0.3	2.5	6.6	.	.	.
O=C(N/N=C/c1ccc(O)c(Br)c1)c1cc2c(ccc3ccccc32)o1	-3.5	-3.9	1.1	-4.2	-3.2	.	.	.
COc1ccc(C=CC(=O)c2ccc(OC)c(OC)c2O)cc1OC	-6.2	-2.3	-19.0	1.9	-2.7	.	.	.
CCOC(=O)c1c(/N=C/c2cc([N+](=O)[O-])ccc2O)sc(C)c1C	-18.8	1.2	-11.9	64.9*	29.1*	8.8	7.2*	-1.6
CCCCCNC(=O)C(CCc1ccccc1)n1c(=O)c(-c2ccccc2)nc2ccccc21 (stereo not drawn)	-6.6	.	-7.0	10.0	4.0	.	.	.
CC(C)n1cc(/C=N/Nc2ccc(C(=O)O)cc2)c2ccccc21	17.2	9.7	9.0	25.5	25.6*	.	.	3.6
Cc1nn(C)c(C)c1/C=N/NC(=O)CCn1nc(C)c([N+](=O)[O-])c1C	7.6	-2.6	6.9	1.1	-1.2	.	.	.
CCC1=NN2C(=N)/C(=C\c3ccc(SCc4ccco4)o3)C(=O)N=C2S1	-105.1	-95.3	-54.9	65.0*	38.8*	55.6*	20.3*	14.7
COc1ccc(Cc2nnc(NC(=O)Nc3ccc(F)cc3)s2)cc1	-6.3	-3.1	-7.3	33.6	-0.2	.	.	.
CCc1cc(=O)[nH]c(-n2[nH]c(-c3ccccc3)cc2=O)n1	-1.1	11.0	-5.2	16.8	-4.1	.	.	.
COc1ccc([C@@H]2CC=C(C(=O)O)[C@H](c3ccc(Cl)cc3)N2S(=O)(=O)c2ccccc2C)cc1	1.8	-10.2	1.2	47.2*	-0.9	60.0*	24.7*	.
O=C(O)C1=CC[C@@H](c2ccc(Cl)cc2)N(S(=O)(=O)c2ccc(Cl)cc2)[C@H]1c1cccc(Cl)c1	1.0	-18.0	-6.0	14.4	0.7	.	.	.
N#Cc1c(C(F)(F)F)cc(-c2ccco2)nc1SCc1ccccn1	8.7	-36.1	-3.9	37.0*	34.7*	19.1	5.3*	-6.7
O=C(O)CCCSc1nccn1-c1ccccc1	0.0	4.1	-4.6	-3.4	2.5	.	.	.
CCN(CC)C(=O)c1ccc(NS(=O)(=O)c2ccc3[nH]c(=O)[nH]c3c2)cc1	-4.3	1.5	-6.3	-1.1	5.2	.	.	.
Cc1oc2cc3oc(=O)c(CCC(=O)N[C@H](C(=O)O)C(C)C)c(C)c3cc2c1C	2.2	0.3	2.5	14.7	4.8	.	.	.
O=C(CCCN1C(=O)/C(=C/c2ccco2)SC1=S)Nc1cccc(C(=O)O)c1	28.9	14.2	-3.6	67.9*	32.7*	45.4*	17.0*	13.7
N#CC1=C2SCN(Cc3ccccc3)CN2C(=O)CC1c1ccccc1F (stereo not drawn)	.	-11.1	.	.	.	.	.	.
N#CCC[C@H]1CC[C@]2(CCCN(C(=O)c3ccc4ccccc4n3)C2)O1	0.7	.	6.9	1.3	1.9	.	.	.
COc1ccccc1N1CSC2=C(C#N)C(c3ccc(SC)cc3)CC(=O)N2C1 (stereo not drawn)	31.2*	1.0	-17.2	40.0*	38.6*	46.6*	18.7*	63.6*
O=C1CC(N2CCCN(C3CC(=O)N(c4ccc(F)cc4)C3=O)CC2)C(=O)N1c1ccc(F)cc1 (stereo not drawn)	-3.4	-3.8	-1.0	2.8	78.2*	.	.	5.9
CN1C(=O)CC(N2CCC(C(N)=O)CC2)C1=O (stereo not drawn)	-14.0	-4.9	-1.7	-1.3	6.6	.	.	.
COc1cc(NC(=O)COC(=O)C=C(C)C)c(C)cc1[N+](=O)[O-]	0.8	-8.1	-0.4	-1.9	-3.5	.	.	.
O=c1cc(-c2ccccc2)oc2cc(O)ccc12	-16.3	-6.6	9.4	6.6	-4.8	.	.	.
O=C(CSc1nc(-c2ccc(Cl)cc2)[nH]c(=O)n1)Nc1cccc(Cl)c1	-41.3	.	-29.1	57.0*	50.7*	66.0*	29.6*	0.4
SMILES	mABHD4 FP	HTRA1 inhibitor	SIAE primary	rCAG RNA binder	PRMT1 inh	rCAG binder conf	dCAG dye counter	PRMT1 inh conf
Cc1ccc(OCCOc2c(Cl)cc(Cl)cc2Cl)c([N+](=O)[O-])n1	-3.0	.	-2.1	.	-3.1	.	.	.
C[C@H]1CCCN1c1cccc2c1S(=O)(=O)N1CC[C@@H](C1)O2	5.9	.	-3.1	4.5	1.9	.	.	.
Cc1c(C(=O)N(C)C)sc(NC(=O)c2cc([N+](=O)[O-])cc([N+](=O)[O-])c2)c1C#N	7.9	4.3	-10.8	56.2*	-1.8	37.2*	9.9*	.
Cc1cc(O)ccc1C1(c2ccc(O)cc2C)OC(=O)c2ccccc21	-46.0	-59.2	-16.8	2.1	0.5	.	.	.
CCCS(=O)(=O)c1c(S(=O)(=O)CCC)c2c(N)cccn2c1C(=O)c1ccc(F)cc1	2.7	2.9	3.0	45.2*	25.6*	21.4	10.1*	6.8
CCc1ccc(N=C2NC(=O)/C(=C/c3cc(Br)c(OCC(=O)O)c(OC)c3)S2)cc1	-12.0	-11.1	-23.9	57.5*	-3.1	55.6*	19.4*	.
Cc1cc(NCc2ccccn2)n2nc(C)c(-c3ccc(Cl)cc3)c2n1	22.6	16.4	2.1	-1.1	5.3	.	.	.
NC(=O)C1CCN(C2CC(=O)N(c3cccc(F)c3)C2=O)CC1 (stereo not drawn)	7.9	1.4	-10.1	5.2	28.6*	.	.	1.9
CCOC(=O)N1CCN(C(=O)C[C@H]2C(=O)N(Cc3ccc(OC)cc3)C3=CCCC[C@@]32C(=O)OCC)CC1	-6.9	.	-10.4	-1.5	-4.8	.	.	.
Cc1ccccc1N1C(=O)C2C3C=CC(C2C1=O)N(C)C3=O (stereo not drawn)	-5.2	5.5	-3.1	0.9	0.1	.	.	.
NC(=O)c1ccccc1NCC(=O)c1ccc(F)cc1	-8.0	4.9	-0.4	2.6	34.1*	.	.	2.8
CCn1c2ccccc2c2cc(NC(=O)CSc3nnc(-c4ccccc4)n3Cc3ccco3)ccc21	17.3	.	11.6	34.9*	80.3*	27.0	15.2*	65.5*
CCc1ccccc1NC(=O)CSc1nnc([C@@H](N)Cc2ccccc2)o1	-4.2	17.7	0.4	-3.5	42.9*	.	.	28.1*
CCN(CC)S(=O)(=O)c1cc(C(=O)N(C)CC(=O)Nc2ccc(Cl)cc2)ccc1Cl	-0.1	-7.8	2.9	1.8	-2.1	.	.	.

Screening results (PubChem)
